Among the data in ChEMBL document CHEMBL2146456, “Identification and characterization of GABA(A) receptor modulatory diterpenes from Biota orientalis that decrease locomotor activity in mice” (J Nat Prod, 2011) are Imax values, retold here.

Assay [1] has as its system Oocyte. In words: Allosteric modulation of gamma-aminobutyric acid receptor A alpha1beta2gamma2S expressed in Xenopus oocytes assessed as potentiation of GABA-mediated chloride current at 100 uM by voltage clamp analysis relative to control. Type of assay: cell-based. A digest of the protocol: (§1)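 Oocytes were injected with α1β2γ2S, α1β3γ2S, α2β2γ2S, α3β2γ2S or α5β2γ2S cRNAs at a 1:1:10 ratio. Two-electrode voltage clamp was run 1–5 days post-injection in HEPES-buffered saline at pH 7.4. Compounds in GABA EC5–10 (3–10 μM) were given by automated fast perfusion: screening at 10 and 100 μM (n = 2), otherwise concentration series. Potentiation = I(GABA+Comp)/IGABA − 1, with nonlinear regression fits.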

The test system of assay [2] is Oocyte. In words: Allosteric modulation of gamma-aminobutyric acid receptor A alpha1beta2gamma2S expressed in Xenopus oocytes assessed as potentiation of GABA-mediated chloride current at 10 uM by voltage clamp analysis relative to control. The format is cell-based. The method, boiled down:
as §1

Regarding `C=C1CC[C@@H]2[C@](C)(CCC[C@]2(C)C(=O)OC)[C@H]1CCC1=CCOC1=O`, the results for the Imax in assay [1] and in assay [2] were -13.1% and -13.4%, respectively.

As to `C=C[C@]1(C)C=C2CC[C@H]3[C@](C)(C=O)[C@@H](O)CC[C@]3(C)[C@H]2CC1`, the values for the Imax in assay [1] and in assay [2] were 3% and 3.8%, respectively.

Take `C=C[C@]1(C)C=C2CC[C@H]3[C@](C)(CO)[C@@H](O)CC[C@]3(C)[C@H]2CC1`: the Imax in assay [1] turned out to be 7.7%; in assay [2], 13.8%.

Consider `CC(C)c1c(O)ccc2c1CC[C@H]1C(C)(C)CCC[C@]21C`, for which the results for the Imax in assay [1] and in assay [2] were -15.1% and -10.6%, respectively.
